Experimental data: ChEMBL document CHEMBL1275425, “Mechanism of inhibition of human immunodeficiency virus type 1 reverse transcriptase by a stavudine analogue, 4'-ethynyl stavudine triphosphate” (Antimicrob Agents Chemother, 2008)

Tests used:
[1] = molecular target: T1, Human immunodeficiency virus type 1 reverse transcriptase (Human immunodeficiency virus 1, UniProt Q72547); test: Inhibition of RNA-dependent DNA polymerase activity of HIV 1 reverse transcriptase assessed as incorporation of 4-EdTMP by burst assay using RNA/DNA Primer/Template combination
How it was run: (§1)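 Rapid chemical quench-flow at 25°C in 50 mM Tris-HCl pH 7.8, 50 mM NaCl. Wt or M184V HIV-1 RT (100 nM final) was preincubated with 5′-32P-labelled primer/template (300 nM final; DNA/DNA or DNA/RNA). It was mixed with buffer containing 20 mM MgSO4 (pre-mixing) and 2 mM nucleotide triphosphate (pre-mixing). Reactions were quenched at set times with 0.5 M EDTA and products resolved by urea-PAGE with phosphorimaging. Data were fitted to the burst equation.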

[2] = molecular target: Human immunodeficiency virus type 1 reverse transcriptase (Human immunodeficiency virus 1) (UniProt Q72547); test: Activity of DNA-dependent DNA polymerase activity of HIV 1 reverse transcriptase assessed as incorporation of 4-EdTMP by burst assay using DNA/DNA Primer/Template combination
How it was run: (§2)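 Purified HIV-1 RT (wild type or M184V built by site-directed mutagenesis) was preincubated with a 5′-32P-labeled primer annealed to a DNA or RNA template. It was rapidly mixed in a quench-flow at 25°C in 50 mM Tris-HCl pH 7.8 with 50 mM NaCl and MgSO4. Final: 300 nM P/T, 100 nM enzyme, 1 mM nucleotide. Reactions were EDTA-quenched at set times, run on urea-PAGE and phosphorimaged, then fitted to the burst equation.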

[3] = tested on: Human immunodeficiency virus type 1 reverse transcriptase (Human immunodeficiency virus 1), Q72547 [M184V]; test: Ratio of Kpol/Kd for DNA-dependent DNA polymerase activity of HIV 1 reverse transcriptase M184V mutant assessed as incorporation of 4-EdTMP by burst assay using DNA/DNA Primer/Template combination
How it was run: (§3)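 Single-turnover rapid-quench at 25°C in Tris-HCl pH 7.8/NaCl/MgSO4 buffer, with enzyme in excess: 250 nM wild-type or M184V RT and 50 nM 5′-32P-labeled DNA/DNA or DNA/RNA primer/template. The incoming nucleotide concentration was varied. Products were resolved by urea-PAGE and phosphorimaged. First-phase rates were fitted to kobs = kpol[S]/(Kd+[S]), and efficiency was taken as kpol/Kd.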

[4] = molecular target: Human immunodeficiency virus type 1 reverse transcriptase (Human immunodeficiency virus 1) (UniProt Q72547); test: Activity of RNA-dependent DNA polymerase activity of HIV 1 reverse transcriptase assessed as incorporation of 4-EdTMP by burst assay using RNA/DNA Primer/Template combination; how it was run: as §2
[5] = molecular target: T1, Human immunodeficiency virus type 1 reverse transcriptase; test: Inhibition of DNA-dependent DNA polymerase activity of HIV 1 reverse transcriptase assessed as incorporation of 4-EdTMP by burst assay using DNA/DNA Primer/Template combination; how it was run: as §1
[6] = tested on: Human immunodeficiency virus type 1 reverse transcriptase (Human immunodeficiency virus 1), Q72547 [M184V]; test: Activity of RNA-dependent DNA polymerase activity of HIV 1 reverse transcriptase M184V mutant assessed as incorporation of 4-EdTMP by burst assay using RNA/DNA Primer/Template combination; how it was run: as §2
[7] = molecular target: T2, Human immunodeficiency virus type 1 reverse transcriptase (Human immunodeficiency virus 1, UniProt Q72547, M184V); test: Inhibition of RNA-dependent DNA polymerase activity of HIV 1 reverse transcriptase M184V mutant assessed as incorporation of 4-EdTMP by single-turnover assay using RNA/DNA Primer/Template combination
[8] = tested on: Human immunodeficiency virus type 1 reverse transcriptase (Human immunodeficiency virus 1), Q72547 [M184V]; test: (§4) Selectivity index, ratio of Kpol/Kd for DNA-dependent DNA polymerase activity of HIV 1 reverse transcriptase M184V mutant assessed as incorporation of dTMP to Kpol/Kd for DNA-dependent DNA polymerase activity of HIV 1 reverse transcriptase reverse transcriptase M184V mutant assessed as incorporation of Ed4TMP
How it was run: (§5)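 Selectivity factor: the single-turnover incorporation efficiency (kpol/Kd) for dTTP divided by that for the analogue triphosphate. Both used the same RT (wild type or M184V) and the same primer/template, DNA/DNA or DNA/RNA. Kd and kpol came from hyperbolic fits of first-phase rates against nucleotide concentration, with 250 nM RT over 50 nM labeled P/T at 25°C.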

[9] = molecular target: Human immunodeficiency virus type 1 reverse transcriptase (Human immunodeficiency virus 1) (UniProt Q72547); test: Selectivity index, ratio of Kpol/Kd for DNA-dependent DNA polymerase activity of HIV 1 reverse transcriptase assessed as incorporation of dTMP to Kpol/Kd for DNA-dependent DNA polymerase activity of HIV 1 reverse transcriptase reverse transcriptase assessed as incorporation of Ed4TMP; how it was run: as §5
[10] = molecular target: Human immunodeficiency virus type 1 reverse transcriptase (Human immunodeficiency virus 1) (UniProt Q72547); test: Selectivity index, ratio of Kpol/Kd for RNA-dependent DNA polymerase activity of HIV 1 reverse transcriptase assessed as incorporation of dTMP to Kpol/Kd for RNA-dependent DNA polymerase activity of HIV 1 reverse transcriptase reverse transcriptase assessed as incorporation of Ed4TMP; how it was run: as §5
[11] = molecular target: Human immunodeficiency virus type 1 reverse transcriptase (Human immunodeficiency virus 1) (UniProt Q72547); test: Ratio of Kpol/Kd for DNA-dependent DNA polymerase activity of HIV 1 reverse transcriptase assessed as incorporation of 4-EdTMP by burst assay using DNA/DNA Primer/Template combination; how it was run: as §3
[12] = tested on: Human immunodeficiency virus type 1 reverse transcriptase (Human immunodeficiency virus 1), Q72547 [M184V]; test: as §4, with “RNA-dependent” for “DNA-dependent”; how it was run: as §5
[13] = molecular target: Human immunodeficiency virus type 1 reverse transcriptase (Human immunodeficiency virus 1) (UniProt Q72547); test: Ratio of Kpol/Kd for RNA-dependent DNA polymerase activity of HIV 1 reverse transcriptase assessed as incorporation of 4-EdTMP by burst assay using RNA/DNA Primer/Template combination; how it was run: as §3
[14] = tested on: Human immunodeficiency virus type 1 reverse transcriptase (Human immunodeficiency virus 1), Q72547 [M184V]; test: Activity of DNA-dependent DNA polymerase activity of HIV 1 reverse transcriptase M184V mutant assessed as incorporation of 4-EdTMP by burst assay using DNA/DNA Primer/Template combination; how it was run: as §2
[15] = tested on: Human immunodeficiency virus type 1 reverse transcriptase (Human immunodeficiency virus 1), Q72547 [M184V]; test: Ratio of Kpol/Kd for RNA-dependent DNA polymerase activity of HIV 1 reverse transcriptase M184V mutant assessed as incorporation of 4-EdTMP by burst assay using RNA/DNA Primer/Template combination; how it was run: as §3
[16] = molecular target: T2, Human immunodeficiency virus type 1 reverse transcriptase; test: Inhibition of DNA-dependent DNA polymerase activity of HIV 1 reverse transcriptase M184V mutant assessed as incorporation of 4-EdTMP by burst assay using DNA/DNA Primer/Template combination
[17] = molecular target: Human immunodeficiency virus type 1 reverse transcriptase (Human immunodeficiency virus 1) (UniProt Q72547); test: Activity of DNA-dependent DNA polymerase activity of HIV 1 reverse transcriptase assessed as incorporation of dTMP by burst assay using DNA/DNA Primer/Template combination; how it was run: as §2
[18] = molecular target: T1, Human immunodeficiency virus type 1 reverse transcriptase; test: Inhibition of DNA-dependent DNA polymerase activity of HIV 1 reverse transcriptase assessed as incorporation of dTMP by burst assay using DNA/DNA Primer/Template combination
How it was run: (§6)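 Pre-steady-state burst assay by rapid chemical quench at 25°C. Wild-type or M184V HIV-1 RT was preincubated with 5′-32P-labelled primer annealed to a DNA or RNA template. Final conditions were 100 nM enzyme, 300 nM P/T, and 1 mM nucleotide in 50 mM Tris-HCl pH 7.8 with 50 mM NaCl and MgSO4. Reactions were quenched with EDTA and products resolved by urea-PAGE with phosphorimaging. Data were fitted to the burst equation to give amplitude, kob and kss.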

[19] = tested on: Human immunodeficiency virus type 1 reverse transcriptase (Human immunodeficiency virus 1), Q72547 [M184V]; test: Activity of RNA-dependent DNA polymerase activity of HIV 1 reverse transcriptase M184V mutant assessed as incorporation of dTMP by burst assay using RNA/DNA Primer/Template combination; how it was run: as §6
[20] = molecular target: Human immunodeficiency virus type 1 reverse transcriptase (Human immunodeficiency virus 1) (UniProt Q72547); test: Activity of RNA-dependent DNA polymerase activity of HIV 1 reverse transcriptase assessed as incorporation of dTMP by burst assay using RNA/DNA Primer/Template combination; how it was run: as §2
[21] = molecular target: T2, Human immunodeficiency virus type 1 reverse transcriptase; test: Inhibition of RNA-dependent DNA polymerase activity of HIV 1 reverse transcriptase M184V mutant assessed as incorporation of dTMP by burst assay using RNA/DNA Primer/Template combination; how it was run: as §6
[22] = tested on: Human immunodeficiency virus type 1 reverse transcriptase (Human immunodeficiency virus 1), Q72547 [M184V]; test: Activity of DNA-dependent DNA polymerase activity of HIV 1 reverse transcriptase M184V mutant assessed as incorporation of dTMP by burst assay using DNA/DNA Primer/Template combination; how it was run: as §2
[23] = tested on: Human immunodeficiency virus type 1 reverse transcriptase (Human immunodeficiency virus 1), Q72547 [M184V]; test: Ratio of Kpol/Kd for RNA-dependent DNA polymerase activity of HIV 1 reverse transcriptase M184V mutant assessed as incorporation of dTMP by burst assay using RNA/DNA Primer/Template combination
How it was run: (§7)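 Single-turnover rapid-quench assay at 25°C, Tris-HCl pH 7.8 and NaCl. Enzyme (250 nM wild-type or M184V RT) was in excess over 5′-32P-labelled DNA/DNA or DNA/RNA P/T (50 nM), with the nucleotide triphosphate concentration varied. First-phase observed rates were fitted to kobs = kpol[S]/(Kd + [S]) to obtain Kd and kpol. Incorporation efficiency was taken as kpol/Kd.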

[24] = molecular target: Human immunodeficiency virus type 1 reverse transcriptase (Human immunodeficiency virus 1) (UniProt Q72547); test: Ratio of Kpol/Kd for RNA-dependent DNA polymerase activity of HIV 1 reverse transcriptase assessed as incorporation of dTMP by burst assay using RNA/DNA Primer/Template combination; how it was run: as §7
[25] = tested on: Human immunodeficiency virus type 1 reverse transcriptase (Human immunodeficiency virus 1), Q72547 [M184V]; test: Ratio of Kpol/Kd for DNA-dependent DNA polymerase activity of HIV 1 reverse transcriptase M184V mutant assessed as incorporation of dTMP by burst assay using DNA/DNA Primer/Template combination; how it was run: as §7
[26] = molecular target: Human immunodeficiency virus type 1 reverse transcriptase (Human immunodeficiency virus 1) (UniProt Q72547); test: Ratio of Kpol/Kd for DNA-dependent DNA polymerase activity of HIV 1 reverse transcriptase assessed as incorporation of dTMP by burst assay using DNA/DNA Primer/Template combination; how it was run: as §7
[27] = molecular target: T1, Human immunodeficiency virus type 1 reverse transcriptase; test: Inhibition of RNA-dependent DNA polymerase activity of HIV 1 reverse transcriptase assessed as incorporation of dTMP by burst assay using RNA/DNA Primer/Template combination; how it was run: as §6
[28] = molecular target: T2, Human immunodeficiency virus type 1 reverse transcriptase; test: Inhibition of DNA-dependent DNA polymerase activity of HIV 1 reverse transcriptase M184V mutant assessed as incorporation of dTMP by burst assay using DNA/DNA Primer/Template combination; how it was run: as §6
[29] = molecular target: T1, Human immunodeficiency virus type 1 reverse transcriptase; test: Inhibition of RNA-dependent DNA polymerase activity of HIV 1 reverse transcriptase assessed as incorporation of d4TMP by burst assay using RNA/DNA Primer/Template combination
[30] = molecular target: T2, Human immunodeficiency virus type 1 reverse transcriptase; test: Inhibition of RNA-dependent DNA polymerase activity of HIV 1 reverse transcriptase M184V mutant assessed as incorporation of d4TMP by burst assay using RNA/DNA Primer/Template combination
[31] = molecular target: T1, Human immunodeficiency virus type 1 reverse transcriptase; test: Inhibition of DNA-dependent DNA polymerase activity of HIV 1 reverse transcriptase assessed as incorporation of d4TMP by burst assay using DNA/DNA Primer/Template combination
[32] = molecular target: T2, Human immunodeficiency virus type 1 reverse transcriptase; test: Inhibition of DNA-dependent DNA polymerase activity of HIV 1 reverse transcriptase M184V mutant assessed as incorporation of d4TMP by burst assay using DNA/DNA Primer/Template combination

C#C[C@@]1(COP(=O)(O)OP(=O)(O)OP(=O)(O)O)C=C[C@H](n2cc(C)c(=O)[nH]c2=O)O1
Kd [1]: 11.4 µM
Activity [2]: 12.1 s⁻¹
Ratio [3]: 0.11 µM⁻¹ s⁻¹
Activity [4]: 11.7 s⁻¹
Kd [5]: 15.8 µM
Activity [6]: 9.7 s⁻¹
Kd [7]: 43.4 µM
Ratio [8]: 2.8
Ratio [9]: 1.9
Ratio [10]: 0.97
Ratio [11]: 0.77 µM⁻¹ s⁻¹
Ratio [12]: 1.3
Ratio [13]: 1 µM⁻¹ s⁻¹
Activity [14]: 18.9 s⁻¹
Ratio [15]: 0.22 µM⁻¹ s⁻¹
Kd [16]: 168 µM

Cc1cn([C@H]2C[C@H](O)[C@@H](COP(=O)(O)OP(=O)(O)OP(=O)(O)O)O2)c(=O)[nH]c1=O [DEOXYTHYMIDINE_TRIPHOSPHATE]
Activity [17]: 22.6 s⁻¹
Kd [18]: 15.4 µM
Activity [19]: 41.7 s⁻¹
Activity [20]: 65 s⁻¹
Kd [21]: 144 µM
Activity [22]: 22.4 s⁻¹
Ratio [23]: 0.29 µM⁻¹ s⁻¹
Ratio [24]: 0.97 µM⁻¹ s⁻¹
Ratio [25]: 0.31 µM⁻¹ s⁻¹
Ratio [26]: 1.47 µM⁻¹ s⁻¹
Kd [27]: 67.1 µM
Kd [28]: 73.2 µM

Cc1cn([C@H]2C=C[C@@H](COP(=O)(O)OP(=O)(O)OP(=O)(O)O)O2)c(=O)[nH]c1=O [STAVUDINE TRIPHOSPHATE]
Kd [29]: 40.8 µM
Kd [30]: 232 µM
Kd [31]: 48 µM
Kd [32]: 605 µM
